Reference: ChEMBL document CHEMBL1153919, “Pyrano[2,3-e]isoindol-2-ones, new angelicin heteroanalogues” (Bioorg Med Chem Lett, 2009)

System: not listed separately
Experiment: Phototoxicity against human NCTC-2544 cells exposed to irradiation with 3.75 J/cm'2 UVA light prior to 72 hrs drug exposure by MTT assay
Assay type: cell-based
Conditions: NCTC-2544, light or radiation study
Summary of the method: (§1)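 Phototoxicity panel: NCTC-2544 keratinocytes, LoVo adenocarcinoma, K562 and Jurkat leukemia cells. Cells with compound received UVA at 2.5 or 3.75 J/cm2. Cell growth was measured by MTT after 72 h of exposure. IC50 is the concentration inhibiting growth by 50%.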

Question: For CCOC(=O)c1cc2ccc3c(C(=O)OCC)[nH]c(C)c3c2oc1=O, which IC50 is on record?
Answer: > 20 µM

Question: For CCOC(=O)c1cc2c(oc1=O)-c1cn(C)cc1CC2, which IC50 is on record?
Answer: > 20 µM

Question: For CCOC(=O)c1cc2ccc3c(C(=O)OCC)n(C)c(C)c3c2oc1=O, which IC50 is on record?
Answer: > 20 µM

Question: With CCOC(=O)c1cc2c(oc1=O)-c1c(c(C(=O)OCC)n(Cc3ccc(OC)cc3)c1C)CC2 as the compound, how does the IC50 read?
Answer: > 20 µM

Question: Which IC50 does the source give for CCOC(=O)c1cc2c(oc1=O)-c1c(c(C(=O)OCC)n(C)c1C)CC2 here?
Answer: > 20 µM

System: Jurkat
Experiment: Cytotoxicity against human Jurkat cells after 72 hrs by MTT assay
Assay type: functional, cell-based
Conditions: not given

Question: For CCOC(=O)c1cc2ccc3c(C(=O)OCC)[nH]c(C)c3c2oc1=O, which IC50 is on record?
Answer: > 20 µM

Question: For CCOC(=O)c1cc2c(oc1=O)-c1cn(C)cc1CC2, which IC50 is on record?
Answer: > 20 µM

Question: Which IC50 does the source give for CCOC(=O)c1cc2ccc3c(C(=O)OCC)n(C)c(C)c3c2oc1=O here?
Answer: > 20 µM

Question: Which IC50 does the source give for CCOC(=O)c1cc2c(oc1=O)-c1c(c(C(=O)OCC)n(Cc3ccc(OC)cc3)c1C)CC2 here?
Answer: > 20 µM

Question: Which IC50 does the source give for CCOC(=O)c1cc2c(oc1=O)-c1c(c(C(=O)OCC)n(C)c1C)CC2 here?
Answer: > 20 µM

System: not listed separately
Experiment: Phototoxicity against human NCTC-2544 cells exposed to irradiation with 2.5 J/cm'2 UVA light prior to 72 hrs drug exposure by MTT assay
Assay type: cell-based
Conditions: NCTC-2544, light or radiation study
Summary of the method: as §1

Question: With CCOC(=O)c1cc2ccc3c(C(=O)OCC)[nH]c(C)c3c2oc1=O as the compound, how does the IC50 read?
Answer: > 20 µM

Question: Which IC50 does the source give for CCOC(=O)c1cc2c(oc1=O)-c1cn(C)cc1CC2 here?
Answer: > 20 µM

Question: Which IC50 does the source give for CCOC(=O)c1cc2ccc3c(C(=O)OCC)n(C)c(C)c3c2oc1=O here?
Answer: > 20 µM

Question: Which IC50 does the source give for CCOC(=O)c1cc2c(oc1=O)-c1c(c(C(=O)OCC)n(Cc3ccc(OC)cc3)c1C)CC2 here?
Answer: > 20 µM

Question: For CCOC(=O)c1cc2c(oc1=O)-c1c(c(C(=O)OCC)n(C)c1C)CC2, which IC50 is on record?
Answer: > 20 µM

System: not listed separately
Experiment: Cytotoxicity against human NCTC-2544 cells after 72 hrs by MTT assay
Assay type: cell-based
Conditions: NCTC-2544, 72 h

Question: With CCOC(=O)c1cc2ccc3c(C(=O)OCC)[nH]c(C)c3c2oc1=O as the compound, how does the IC50 read?
Answer: > 20 µM

Question: With CCOC(=O)c1cc2c(oc1=O)-c1cn(C)cc1CC2 as the compound, how does the IC50 read?
Answer: > 20 µM

Question: Which IC50 does the source give for CCOC(=O)c1cc2ccc3c(C(=O)OCC)n(C)c(C)c3c2oc1=O here?
Answer: > 20 µM

Question: With CCOC(=O)c1cc2c(oc1=O)-c1c(c(C(=O)OCC)n(Cc3ccc(OC)cc3)c1C)CC2 as the compound, how does the IC50 read?
Answer: > 20 µM

Question: For CCOC(=O)c1cc2c(oc1=O)-c1c(c(C(=O)OCC)n(C)c1C)CC2, which IC50 is on record?
Answer: > 20 µM

System: K562
Experiment: Cytotoxicity against human K562 cells after 72 hrs by MTT assay
Assay type: functional, cell-based
Conditions: K562, 72 h

Question: Which IC50 does the source give for CCOC(=O)c1cc2ccc3c(C(=O)OCC)[nH]c(C)c3c2oc1=O here?
Answer: > 20 µM

Question: With CCOC(=O)c1cc2c(oc1=O)-c1cn(C)cc1CC2 as the compound, how does the IC50 read?
Answer: > 20 µM

Question: For CCOC(=O)c1cc2ccc3c(C(=O)OCC)n(C)c(C)c3c2oc1=O, which IC50 is on record?
Answer: > 20 µM

Question: For CCOC(=O)c1cc2c(oc1=O)-c1c(c(C(=O)OCC)n(Cc3ccc(OC)cc3)c1C)CC2, which IC50 is on record?
Answer: > 20 µM

Question: With CCOC(=O)c1cc2c(oc1=O)-c1c(c(C(=O)OCC)n(C)c1C)CC2 as the compound, how does the IC50 read?
Answer: > 20 µM

System: Jurkat
Experiment: Phototoxicity against human Jurkat cells exposed to irradiation with 2.5 J/cm'2 UVA light prior to 72 hrs drug exposure by MTT assay
Assay type: functional, cell-based
Conditions: light or radiation study
Summary of the method: as §1

Question: For CCOC(=O)c1cc2ccc3c(C(=O)OCC)[nH]c(C)c3c2oc1=O, which IC50 is on record?
Answer: > 20 µM

Question: For CCOC(=O)c1cc2c(oc1=O)-c1cn(C)cc1CC2, which IC50 is on record?
Answer: > 20 µM

Question: For CCOC(=O)c1cc2ccc3c(C(=O)OCC)n(C)c(C)c3c2oc1=O, which IC50 is on record?
Answer: > 20 µM

Question: With CCOC(=O)c1cc2c(oc1=O)-c1c(c(C(=O)OCC)n(Cc3ccc(OC)cc3)c1C)CC2 as the compound, how does the IC50 read?
Answer: > 20 µM

Question: Which IC50 does the source give for CCOC(=O)c1cc2c(oc1=O)-c1c(c(C(=O)OCC)n(C)c1C)CC2 here?
Answer: 15.4 µM

System: LoVo
Experiment: Cytotoxicity against human LoVo cells after 72 hrs by MTT assay
Assay type: functional, cell-based
Conditions: not given

Question: Which IC50 does the source give for CCOC(=O)c1cc2ccc3c(C(=O)OCC)[nH]c(C)c3c2oc1=O here?
Answer: > 20 µM

Question: Which IC50 does the source give for CCOC(=O)c1cc2c(oc1=O)-c1cn(C)cc1CC2 here?
Answer: > 20 µM

Question: For CCOC(=O)c1cc2ccc3c(C(=O)OCC)n(C)c(C)c3c2oc1=O, which IC50 is on record?
Answer: > 20 µM

Question: With CCOC(=O)c1cc2c(oc1=O)-c1c(c(C(=O)OCC)n(Cc3ccc(OC)cc3)c1C)CC2 as the compound, how does the IC50 read?
Answer: > 20 µM

Question: With CCOC(=O)c1cc2c(oc1=O)-c1c(c(C(=O)OCC)n(C)c1C)CC2 as the compound, how does the IC50 read?
Answer: > 20 µM

System: K562
Experiment: Phototoxicity against human K562 cells exposed to irradiation with 2.5 J/cm'2 UVA light prior to 72 hrs drug exposure by MTT assay
Assay type: functional, cell-based
Conditions: K562, light or radiation study
Summary of the method: as §1

Question: Which IC50 does the source give for CCOC(=O)c1cc2ccc3c(C(=O)OCC)[nH]c(C)c3c2oc1=O here?
Answer: > 20 µM

Question: For CCOC(=O)c1cc2c(oc1=O)-c1cn(C)cc1CC2, which IC50 is on record?
Answer: > 20 µM

Question: With CCOC(=O)c1cc2ccc3c(C(=O)OCC)n(C)c(C)c3c2oc1=O as the compound, how does the IC50 read?
Answer: > 20 µM

Question: With CCOC(=O)c1cc2c(oc1=O)-c1c(c(C(=O)OCC)n(Cc3ccc(OC)cc3)c1C)CC2 as the compound, how does the IC50 read?
Answer: > 20 µM

Question: Which IC50 does the source give for CCOC(=O)c1cc2c(oc1=O)-c1c(c(C(=O)OCC)n(C)c1C)CC2 here?
Answer: 13.9 µM

System: LoVo
Experiment: Phototoxicity against human LoVo cells exposed to irradiation with 3.75 J/cm'2 UVA light prior to 72 hrs drug exposure by MTT assay
Assay type: functional, cell-based
Conditions: light or radiation study
Summary of the method: as §1

Question: With CCOC(=O)c1cc2ccc3c(C(=O)OCC)[nH]c(C)c3c2oc1=O as the compound, how does the IC50 read?
Answer: 17.8 µM

Question: For CCOC(=O)c1cc2c(oc1=O)-c1cn(C)cc1CC2, which IC50 is on record?
Answer: > 20 µM

Question: Which IC50 does the source give for CCOC(=O)c1cc2ccc3c(C(=O)OCC)n(C)c(C)c3c2oc1=O here?
Answer: 6.7 µM

Question: With CCOC(=O)c1cc2c(oc1=O)-c1c(c(C(=O)OCC)n(Cc3ccc(OC)cc3)c1C)CC2 as the compound, how does the IC50 read?
Answer: > 20 µM

Question: For CCOC(=O)c1cc2c(oc1=O)-c1c(c(C(=O)OCC)n(C)c1C)CC2, which IC50 is on record?
Answer: 11.1 µM

System: Jurkat
Experiment: Phototoxicity against human Jurkat cells exposed to irradiation with 3.75 J/cm'2 UVA light prior to 72 hrs drug exposure by MTT assay
Assay type: functional, cell-based
Conditions: light or radiation study
Summary of the method: as §1

Question: Which IC50 does the source give for CCOC(=O)c1cc2ccc3c(C(=O)OCC)[nH]c(C)c3c2oc1=O here?
Answer: > 20 µM

Question: For CCOC(=O)c1cc2c(oc1=O)-c1cn(C)cc1CC2, which IC50 is on record?
Answer: > 20 µM

Question: For CCOC(=O)c1cc2ccc3c(C(=O)OCC)n(C)c(C)c3c2oc1=O, which IC50 is on record?
Answer: > 20 µM

Question: Which IC50 does the source give for CCOC(=O)c1cc2c(oc1=O)-c1c(c(C(=O)OCC)n(Cc3ccc(OC)cc3)c1C)CC2 here?
Answer: 13.5 µM

Question: Which IC50 does the source give for CCOC(=O)c1cc2c(oc1=O)-c1c(c(C(=O)OCC)n(C)c1C)CC2 here?
Answer: 15.2 µM

System: LoVo
Experiment: Phototoxicity against human LoVo cells exposed to irradiation with 2.5 J/cm'2 UVA light prior to 72 hrs drug exposure by MTT assay
Assay type: functional, cell-based
Conditions: light or radiation study
Summary of the method: as §1

Question: Which IC50 does the source give for CCOC(=O)c1cc2ccc3c(C(=O)OCC)[nH]c(C)c3c2oc1=O here?
Answer: > 20 µM

Question: Which IC50 does the source give for CCOC(=O)c1cc2c(oc1=O)-c1cn(C)cc1CC2 here?
Answer: > 20 µM

Question: For CCOC(=O)c1cc2ccc3c(C(=O)OCC)n(C)c(C)c3c2oc1=O, which IC50 is on record?
Answer: 16.2 µM

Question: Which IC50 does the source give for CCOC(=O)c1cc2c(oc1=O)-c1c(c(C(=O)OCC)n(Cc3ccc(OC)cc3)c1C)CC2 here?
Answer: > 20 µM

Question: Which IC50 does the source give for CCOC(=O)c1cc2c(oc1=O)-c1c(c(C(=O)OCC)n(C)c1C)CC2 here?
Answer: > 20 µM

System: K562
Experiment: Phototoxicity against human K562 cells exposed to irradiation with 3.75 J/cm'2 UVA light prior to 72 hrs drug exposure by MTT assay
Assay type: functional, cell-based
Conditions: K562, light or radiation study
Summary of the method: as §1

Question: For CCOC(=O)c1cc2ccc3c(C(=O)OCC)[nH]c(C)c3c2oc1=O, which IC50 is on record?
Answer: > 20 µM

Question: Which IC50 does the source give for CCOC(=O)c1cc2c(oc1=O)-c1cn(C)cc1CC2 here?
Answer: > 20 µM

Question: With CCOC(=O)c1cc2ccc3c(C(=O)OCC)n(C)c(C)c3c2oc1=O as the compound, how does the IC50 read?
Answer: > 20 µM

Question: With CCOC(=O)c1cc2c(oc1=O)-c1c(c(C(=O)OCC)n(Cc3ccc(OC)cc3)c1C)CC2 as the compound, how does the IC50 read?
Answer: 14 µM

Question: For CCOC(=O)c1cc2c(oc1=O)-c1c(c(C(=O)OCC)n(C)c1C)CC2, which IC50 is on record?
Answer: 13.1 µM
